ChEMBL document CHEMBL4138242, “Synthesis and antibacterial evaluation of novel cationic chalcone derivatives possessing broad spectrum antibacterial activity” (Eur J Med Chem, 2018)
The source made the active and inactive calls. No cut-off for these calls is given here.

Experiments:
[1] = system: Staphylococcus aureus; test: Antibacterial activity against methicillin-resistant Staphylococcus aureus clinical isolate 1104060 after 16 to 20 hrs by broth microdilution method; format: functional
Summary of the method: (§1)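 CLSI broth microdilution in Mueller-Hinton broth. A 4-6 h culture was diluted to about 10⁶ CFU/mL and mixed 1:1 with compound dilutions prepared at 256 to 0.5 µg/mL from aqueous stocks. Plates were incubated at 37 °C for 16-20 h and read visually for MIC. Each concentration was run in duplicate, and the experiment was repeated at least twice. Vancomycin and meropenem were comparators.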

[2] = system: Staphylococcus aureus; test: Antibacterial activity against Staphylococcus aureus ATCC 29213 after 16 to 20 hrs by broth microdilution method; format: functional
Summary of the method: (§2)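 Broth microdilution per CLSI. Bacteria grown 4-6 h (about 10⁸ CFU/mL), then diluted to about 10⁶ CFU/mL. Medium: Mueller-Hinton broth, except Luria-Bertani broth for E. coli. Compounds in sterile water, twofold series 256-0.5 µg/mL, mixed 1:1 with inoculum, 37 °C for 16-20 h. MIC is the lowest concentration without visible growth. Duplicate wells; experiment repeated at least twice.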

[3] = system: Salmonella enterica; test: Antibacterial activity against Salmonella enterica ATCC 13076 after 16 to 20 hrs by broth microdilution method; format: functional; summary of the method: as §2
[4] = system: Escherichia coli; test: Antibacterial activity against Escherichia coli ATCC 25922 after 16 to 20 hrs by broth microdilution method; format: functional; summary of the method: as §2
[5] = system: Staphylococcus aureus; test: Antibacterial activity against methicillin-resistant Staphylococcus aureus clinical isolate 0906202 after 16 to 20 hrs by broth microdilution method; format: functional; summary of the method: as §1
[6] = system: Escherichia coli; test: Antibacterial activity against drug-resistant NDM1 producing Escherichia coli clinical isolate SM-15-84 after 16 to 20 hrs by broth microdilution method; format: functional; summary of the method: as §1
[7] = system: Escherichia coli; test: Antibacterial activity against drug-resistant NDM1 producing Escherichia coli clinical isolate CF-15-61 after 16 to 20 hrs by broth microdilution method; format: functional; summary of the method: as §1
[8] = system: Escherichia coli; test: Induction of inner membrane permeabilization in Escherichia coli ATCC 25922 at 10 to 20 ug/ml measured every 2 mins for 12 mins by propidium iodide staining-based fluorescence assay; format: functional, organism-based
Summary of the method: (§3)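 Mid-log cells (~10⁸ CFU/mL) were suspended in PBS (S. aureus) or HEPES/glucose/KCl (E. coli). They were preincubated with propidium iodide for 30 min (S. aureus) or 40 min (E. coli), and baseline fluorescence was read for 8 min. Compound was added to 20 µg/mL final, and fluorescence (ex 535/em 617 nm) was read every 2 min for 12 min.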

[9] = system: Escherichia coli; test: Antibacterial activity against drug-resistant NDM1 producing Escherichia coli clinical isolate Ecl-14-56 after 16 to 20 hrs by broth microdilution method; format: functional; summary of the method: as §1
[10] = system: Staphylococcus aureus; test: Antibacterial activity against methicillin-resistant Staphylococcus aureus clinical isolate 1207007 after 16 to 20 hrs by broth microdilution method; format: functional; summary of the method: as §1
[11] = system: Klebsiella pneumoniae; test: Antibacterial activity against drug-resistant carbapenemase producing Klebsiella pneumoniae clinical isolate KP-14-45 after 16 to 20 hrs by broth microdilution method; format: functional; summary of the method: as §1
[12] = system: Klebsiella pneumoniae; test: Antibacterial activity against drug-resistant carbapenemase producing Klebsiella pneumoniae clinical isolate KP-14-4 after 16 to 20 hrs by broth microdilution method; format: functional; summary of the method: as §1
[13] = system: Escherichia coli; test: Antibacterial activity against drug-resistant NDM1 producing Escherichia coli clinical isolate Ecl-14-58 after 16 to 20 hrs by broth microdilution method; format: functional; summary of the method: as §1
[14] = system: Klebsiella pneumoniae; test: Antibacterial activity against drug-resistant carbapenemase producing Klebsiella pneumoniae clinical isolate KP-13-55 after 16 to 20 hrs by broth microdilution method; format: functional; summary of the method: as §1
[15] = system: Staphylococcus aureus; test: Antibacterial activity against methicillin-resistant Staphylococcus aureus clinical isolate 20130911034sau after 16 to 20 hrs by broth microdilution method; format: functional; summary of the method: as §1
[16] = system: Staphylococcus aureus; test: Induction of inner membrane permeabilization in Staphylococcus aureus ATCC 29213 at 10 to 20 ug/ml measured every 2 mins for 12 mins by propidium iodide staining-based fluorescence assay; format: functional, organism-based; summary of the method: as §3
[17] = system: Klebsiella pneumoniae; test: Antibacterial activity against drug-resistant carbapenemase producing Klebsiella pneumoniae clinical isolate KP-13-45 after 16 to 20 hrs by broth microdilution method; format: functional; summary of the method: as §1
[18] = system: Escherichia coli; test: Antibacterial activity against drug-resistant NDM1 producing Escherichia coli clinical isolate CF-13-61 after 16 to 20 hrs by broth microdilution method; format: functional; summary of the method: as §1
[19] = system: Staphylococcus aureus; test: Antibacterial activity against methicillin-resistant Staphylococcus aureus clinical isolate 0831010 after 16 to 20 hrs by broth microdilution method; format: functional; summary of the method: as §1
[20] = system: Escherichia coli; test: Induction of cytoplasmic membrane depolarization in Escherichia coli ATCC 25922 at 10 to 20 ug/ml measured every 2 mins for 12 mins by DiSC35 dye-based fluorescence assay; format: functional, organism-based
Summary of the method: (§4)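 Mid-log cells (~10⁸ CFU/mL) were suspended in PBS (S. aureus) or HEPES/glucose/KCl with EDTA (E. coli). They were preloaded with DiSC3(5) for 30 min (S. aureus) or 40 min (E. coli), and baseline fluorescence was read for 8 min. Compound was added to 20 µg/mL final, and fluorescence (ex 622/em 670 nm) was read every 2 min for 12 min. Water served as control.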

[21] = system: Staphylococcus aureus; test: Antibacterial activity against methicillin-resistant Staphylococcus aureus clinical isolate 1-may after 16 to 20 hrs by broth microdilution method; format: functional; summary of the method: as §1
[22] = system: Escherichia coli; test: Antibacterial activity against drug-resistant NDM1 producing Escherichia coli clinical isolate 1460 after 16 to 20 hrs by broth microdilution method; format: functional; summary of the method: as §1
[23] = system: Staphylococcus aureus; test: Antibacterial activity against methicillin-resistant Staphylococcus aureus clinical isolate 1208143 after 16 to 20 hrs by broth microdilution method; format: functional; summary of the method: as §1
[24] = system: Escherichia coli; test: Antibacterial activity against drug-resistant NDM1 producing Escherichia coli clinical isolate Ecl-13-62 after 16 to 20 hrs by broth microdilution method; format: functional; summary of the method: as §1
[25] = system: Klebsiella pneumoniae; test: Antibacterial activity against drug-resistant carbapenemase producing Klebsiella pneumoniae clinical isolate KP-13-54 after 16 to 20 hrs by broth microdilution method; format: functional; summary of the method: as §1
[26] = system: Klebsiella pneumoniae; test: Antibacterial activity against drug-resistant carbapenemase producing Klebsiella pneumoniae clinical isolate KP-14-18 after 16 to 20 hrs by broth microdilution method; format: functional; summary of the method: as §1
[27] = system: Escherichia coli; test: Antibacterial activity against drug-resistant NDM1 producing Escherichia coli clinical isolate EC-13-49 after 16 to 20 hrs by broth microdilution method; format: functional; summary of the method: as §1
[28] = system: Klebsiella pneumoniae; test: Antibacterial activity against drug-resistant carbapenemase producing Klebsiella pneumoniae clinical isolate KP-14-3 after 16 to 20 hrs by broth microdilution method; format: functional; summary of the method: as §1
[29] = Hemolytic activity in sheep RBC after 1 hr; format: ADME, cell-based, Ovis aries, Erythrocyte; details: sheep red blood cells (erythrocytes)
Summary of the method: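 Sheep red blood cells (150 µL suspension) mixed with 50 µL of compound dilutions (5120-10 µg/mL), 1 h at 37 °C, then centrifuged. Supernatant read at 540 nm. Percent hemolysis calculated relative to RBC-only control (0%) and 0.1% Triton X-100 (100%).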

[30] = system: Klebsiella pneumoniae; test: Antibacterial activity against drug-resistant carbapenemase producing Klebsiella pneumoniae clinical isolate KP-14-1 after 16 to 20 hrs by broth microdilution method; format: functional; summary of the method: as §1
[31] = system: Staphylococcus aureus; test: Antibacterial activity against methicillin-resistant Staphylococcus aureus clinical isolate 1105183 cono7 after 16 to 20 hrs by broth microdilution method; format: functional; summary of the method: as §1
[32] = system: Staphylococcus aureus; test: Antibacterial activity against methicillin-resistant Staphylococcus aureus clinical isolate 20131012632sau after 16 to 20 hrs by broth microdilution method; format: functional; summary of the method: as §1
[33] = system: Escherichia coli; test: Antibacterial activity against drug-resistant NDM1 producing Escherichia coli clinical isolate EC-14-54 after 16 to 20 hrs by broth microdilution method; format: functional; summary of the method: as §1
[34] = system: Escherichia coli; test: Antibacterial activity against drug-resistant NDM1 producing Escherichia coli clinical isolate Ecl-14-59 after 16 to 20 hrs by broth microdilution method; format: functional; summary of the method: as §1
[35] = system: Klebsiella pneumoniae; test: Antibacterial activity against drug-resistant carbapenemase producing Klebsiella pneumoniae clinical isolate EC-13-23 after 16 to 20 hrs by broth microdilution method; format: functional; summary of the method: as §1
[36] = system: Escherichia coli; test: Antibacterial activity against drug-resistant NDM1 producing Escherichia coli clinical isolate EA-14-61 after 16 to 20 hrs by broth microdilution method; format: functional; summary of the method: as §1
[37] = system: Staphylococcus aureus; test: Induction of cytoplasmic membrane depolarization in Staphylococcus aureus ATCC 29213 at 10 to 20 ug/ml measured every 2 mins for 12 mins by DiSC35 dye-based fluorescence assay; format: functional, organism-based; summary of the method: as §4
[38] = system: Klebsiella pneumoniae; test: Antibacterial activity against drug-resistant carbapenemase producing Klebsiella pneumoniae clinical isolate KP-14-8 after 16 to 20 hrs by broth microdilution method; format: functional; summary of the method: as §1
[39] = system: Escherichia coli; test: Antibacterial activity against drug-resistant NDM1 producing Escherichia coli clinical isolate KP-13-58 after 16 to 20 hrs by broth microdilution method; format: functional; summary of the method: as §1
[40] = system: Klebsiella pneumoniae; test: Antibacterial activity against drug-resistant carbapenemase producing Klebsiella pneumoniae clinical isolate KP-14-5 after 16 to 20 hrs by broth microdilution method; format: functional; summary of the method: as §1
[41] = system: Enterococcus faecalis; test: Antibacterial activity against Enterococcus faecalis ATCC 29212 after 16 to 20 hrs by broth microdilution method; format: functional; summary of the method: as §2
[42] = system: Klebsiella pneumoniae; test: Antibacterial activity against drug-resistant carbapenemase producing Klebsiella pneumoniae clinical isolate KP-14-2 after 16 to 20 hrs by broth microdilution method; format: functional; summary of the method: as §1

Structure (SMILES): CCCCCCCC[N+](C)(C)CC(=O)Nc1ccc(C(=O)/C=C/c2ccc(C)cc2)cc1.[Cl-]
- MIC [1]: 4 mg/L
- MIC [2]: 1 mg/L
- MIC [3]: 8 mg/L
- MIC [4]: 4 mg/L
- MIC [5]: 4 mg/L
- MIC [6]: 1 mg/L
- MIC [7]: 4 mg/L
- Activity [8]: Active
- MIC [9]: 4 mg/L
- MIC [10]: 0.5 mg/L
- MIC [11]: 4 mg/L
- MIC [12]: 4 mg/L
- MIC [13]: 4 mg/L
- MIC [14]: 16 mg/L
- MIC [15]: 0.5 mg/L
- Activity [16]: Active
- MIC [17]: 4 mg/L
- MIC [18]: 32 mg/L
- MIC [19]: 0.5 mg/L
- Activity [20]: Active
- MIC [21]: 1 mg/L
- MIC [22]: 8 mg/L
- MIC [23]: 2 mg/L
- MIC [24]: 8 mg/L
- MIC [25]: 8 mg/L
- MIC [26]: 16 mg/L
- MIC [27]: 4 mg/L
- MIC [28]: 8 mg/L
- HC50 at 1 h [29]: 153 µg/mL
- MIC [30]: 8 mg/L
- MIC [31]: 1 mg/L
- MIC [32]: 2 mg/L
- MIC [33]: 8 mg/L
- MIC [34]: 4 mg/L
- MIC [35]: 4 mg/L
- MIC [36]: 4 mg/L
- Activity [37]: Active
- MIC [38]: 4 mg/L
- MIC [39]: 2 mg/L
- MIC [40]: 4 mg/L
- MIC [41]: 1 mg/L
- MIC [42]: 16 mg/L

Structure (SMILES): CCCCCCCC[N+](C)(C)CC(=O)Nc1ccc(C(=O)/C=C/c2ccc3ccccc3c2)cc1.[Cl-]
- MIC [1]: 16 mg/L
- MIC [2]: 2 mg/L
- MIC [3]: 8 mg/L
- MIC [4]: 8 mg/L
- MIC [5]: 32 mg/L
- MIC [6]: 128 mg/L
- MIC [7]: 16 mg/L
- Activity [8]: Active
- MIC [9]: 8 mg/L
- MIC [10]: 2 mg/L
- MIC [11]: > 128 mg/L
- MIC [12]: 32 mg/L
- MIC [13]: 16 mg/L
- MIC [14]: > 128 mg/L
- MIC [15]: 1 mg/L
- Activity [16]: Active
- MIC [17]: 16 mg/L
- MIC [18]: 1 mg/L
- MIC [19]: 1 mg/L
- Activity [20]: Active
- MIC [21]: 2 mg/L
- MIC [22]: 16 mg/L
- MIC [23]: 2 mg/L
- MIC [24]: 8 mg/L
- MIC [25]: 16 mg/L
- MIC [26]: > 128 mg/L
- MIC [27]: 16 mg/L
- MIC [28]: 16 mg/L
- HC50 at 1 h [29]: 374 µg/mL
- MIC [30]: > 128 mg/L
- MIC [31]: 1 mg/L
- MIC [32]: 8 mg/L
- MIC [33]: 1 mg/L
- MIC [34]: 16 mg/L
- MIC [35]: 8 mg/L
- MIC [36]: 8 mg/L
- Activity [37]: Active
- MIC [38]: 16 mg/L
- MIC [39]: 2 mg/L
- MIC [40]: 16 mg/L
- MIC [41]: 2 mg/L
- MIC [42]: > 128 mg/L
